The results in this text go back to ChEMBL document CHEMBL2440113, “Synthesis, radiofluorination, and in vivo evaluation of novel fluorinated and iodinated radiotracers for PET imaging and targeted radionuclide therapy of melanoma” (J Med Chem, 2013).

What all share (conditions): in vivo
Data set [1] is described as follows: Ratio of drug level in tumor to bone in C57BL/6J mouse harboring mouse B16-Bl6 cells at 8 to 12 MBq, iv after 1 hr by PET analysis. The format is ADME, organism-based. In a few lines:
(§1)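 Static whole-body PET at 1 h after tail-vein injection of [18F]tracer (9-12 MBq/0.15 mL) in C57BL/6J mice carrying subcutaneous B16Bl6 shoulder tumours (3x10⁵ cells), imaged day 10 or 14. Mice under ketamine/xylazine ip. 25 min acquisition, OSEM reconstruction. ROI % ID/g = counts/g/min ÷ injected dose; ratios = tumour % ID/g ÷ organ % ID/g. n=2-8; mean ± SD.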

Data set [2] in a line: Ratio of drug level in tumor to muscle in C57BL/6J mouse harboring mouse B16-Bl6 cells at 8 to 12 MBq, iv after 1 hr by PET analysis. It is filed as ADME, organism-based. Put shortly:
as §1

The test system of a further data set is Bone. Briefly: Biodistribution in bone of C57BL/6J mouse harboring mouse B16-Bl6 cells at 8 to 12 MBq, iv after 1 hr by PET analysis. The format is ADME, organism-based, Bone element. Put shortly: (§2)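 C57BL/6J mice were inoculated s.c. on the right shoulder with 3x10⁵ B16Bl6 cells in PBS under isoflurane, and imaged at day 10 or 14 (tumor volume 431.8 ± 154.3 mm³). The ¹⁸F tracer was given i.v. via tail vein, 8-12 MBq (methods: 9-12 MBq/0.15 mL). Under ketamine/xylazine i.p., a 25-min whole-body static PET scan ran at 1 h. ROI %ID/g = counts/g/min ÷ injected dose. n=2-8; mean ± SD.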

A further data set has as its system Muscle tissue. Briefly: Biodistribution in muscle of C57BL/6J mouse harboring mouse B16-Bl6 cells at 8 to 12 MBq, iv after 1 hr by PET analysis. The format is ADME, organism-based. Put shortly:
as §2

Data set [3] concerns Mus musculus. Briefly: Biodistribution in eye of C57BL/6J mouse harboring mouse B16-Bl6 cells at 8 to 12 MBq, iv after 1 hr by PET analysis. The format is ADME, organism-based. Put shortly: as §2
For data set [4], the system named is Mus musculus. The data set can be described thus: Biodistribution in tumor of C57BL/6J mouse harboring mouse B16-Bl6 cells at 8 to 12 MBq, iv after 1 hr by PET analysis. It is filed as ADME, organism-based, Neoplasm. Put shortly:
as §1

Consider `CCN(CC[18F])CCNC(=O)c1cnc2cc(I)ccc2n1`, for which the results for the Ratio in data set [1] and in data set [2] were 1.31 and 1.95, respectively. In addition, the Drug uptake with Bone amounted to 1.31 % ID/g; with Muscle tissue, 1.02 % ID/g; with Mus musculus [3], 1.4 % ID/g; in the data set with Mus musculus [4], 2.02 % ID/g.
In the case of `CCN(CCC[18F])CCNC(=O)c1cnc2cc(I)ccc2n1`, the Ratio in data set [1] is on record as 1.5; in data set [2] it was 11.86. Also, the Drug uptake with Bone was found to be 7.05 % ID/g; in the data set on Muscle tissue, 0.9 % ID/g; with Mus musculus [3], 10.46 % ID/g; in the data set on Mus musculus [4] it was 10.56 % ID/g.
As for `CCN(C/C=C/C[18F])CCNC(=O)c1cnc2cc(I)ccc2n1`, the Ratio in data set [1] is given as 1.99; in data set [2] it was 8.27. The Drug uptake was 3.39 % ID/g in the data set with Bone, 0.83 % ID/g with Muscle tissue, 9.49 % ID/g in the data set on Mus musculus [3] and 6.74 % ID/g in the data set on Mus musculus [4].
`CCN(CC#CC[18F])CCNC(=O)c1cnc2cc(I)ccc2n1`: the Ratio was 1.46 in data set [1] and 5.07 in data set [2]. The Drug uptake in the data set on Bone is 2.77 % ID/g; in the data set on Muscle tissue, 0.82 % ID/g; in the data set with Mus musculus [3], 2.7 % ID/g; with Mus musculus [4] it was 4.16 % ID/g.
